Experimental data taken from ChEMBL document CHEMBL5661979, “Pharmacological inhibition of BMK1 suppresses tumor growth through promyelocytic leukemia protein” (Cancer Cell, 2010).

Legend:
Insulin receptor [1] = target: T1, Insulin receptor (Homo sapiens, UniProt P06213); experiment: Inhibition of INSR in human HeLa cells lysate at 10 uM pre incubated for 15 mins followed by ADP acyl phosphate probe addition and measured after 10 mins by LC-MS/MS analysis relative to control; type: subcellular; details: time 25.0 min
Insulin receptor [2] = target: T1, Insulin receptor; experiment: Inhibition of INSR in human HeLa cells lysate at 50 uM pre incubated for 15 mins followed by ADP acyl phosphate probe addition and measured after 10 mins by LC-MS/MS analysis relative to control; type: subcellular; details: time 25.0 min
[3] = Inhibition of NEK6/7 in human HeLa cells lysate pre incubated for 15 mins followed by ATP acyl phosphate probe addition and measured after 10 mins by LC-MS/MS analysis; type: subcellular
[4] = Tmax in Sprague-Dawley rat at 2 mg/kg, po measured up to 8 hrs by LC-MS/MS analysis; type: ADME, organism-based; details: in vivo
[5] = target: T2, Cyclin-dependent kinase 2 (Homo sapiens, UniProt P24941); experiment: Inhibition of CDK2 in human HeLa cells lysate at 50 uM pre incubated for 15 mins followed by ADP acyl phosphate probe addition and measured after 10 mins by LC-MS/MS analysis relative to control; type: subcellular; details: time 25.0 min
Method in brief: (§1)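 KiNativ profiling in HeLa lysate (5 mg/mL total protein). Lysate incubated 15 min with inhibitor at 50, 10, 2, 0.8 or 0 μM. ATP or ADP acylphosphate probe then added (5 μM final) and reacted 10 min. Reaction stopped with urea and analysed by targeted MS, using up to four fragment ions per kinase peptide-probe conjugate. % inhibition taken against untreated lysate. Run in duplicate.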

[6] = target: Mitogen-activated protein kinase 14 (Homo sapiens, UniProt Q16539); experiment: Inhibition of P38a in human HeLa cells lysate pre incubated for 15 mins followed by ATP acyl phosphate probe addition and measured after 10 mins by LC-MS/MS analysis; type: subcellular
[7] = target: Cyclin-dependent kinase 1 (Homo sapiens, UniProt P06493); experiment: Inhibition of CDC2 in human HeLa cells lysate pre incubated for 15 mins followed by ADP acyl phosphate probe addition and measured after 10 mins by LC-MS/MS analysis; type: subcellular; method in brief: as §1
[8] = Inhibition of MSK1/2 in human HeLa cells lysate pre incubated for 15 mins followed by ADP acyl phosphate probe addition and measured after 10 mins by LC-MS/MS analysis; type: subcellular
[9] = Toxicity in C57Bl/6 mouse assessed as effect on sodium level at 50 mg/kg, ip for 14 days (reference value: 156 mM); type: organism-based; details: in vivo, 336 h, time 14 day
[10] = target: Serine/threonine-protein kinase MARK2 (Homo sapiens, UniProt Q7KZI7); experiment: Inhibition of MARK2 in human HeLa cells lysate pre incubated for 15 mins followed by ADP acyl phosphate probe addition and measured after 10 mins by LC-MS/MS analysis; type: subcellular
[11] = target: Ribosomal protein S6 kinase alpha-1 (Homo sapiens, UniProt Q15418); experiment: Inhibition of RSK1 domain 2 in human HeLa cells lysate at 2 uM pre incubated for 15 mins followed by ATP acyl phosphate probe addition and measured after 10 mins by LC-MS/MS analysis relative to control; type: subcellular; details: time 25.0 min
[12] = Inhibition of NEK6/7 in human HeLa cells lysate pre incubated for 15 mins followed by ADP acyl phosphate probe addition and measured after 10 mins by LC-MS/MS analysis; type: subcellular
[13] = Inhibition of MSK1/2 in human HeLa cells lysate at 50 uM pre incubated for 15 mins followed by ADP acyl phosphate probe addition and measured after 10 mins by LC-MS/MS analysis relative to control; details: 25 min, condition cancer
[14] = target: Phosphatidylinositol 4-kinase beta (Homo sapiens, UniProt Q9UBF8); experiment: Inhibition of PIK4CB in human HeLa cells lysate pre incubated for 15 mins followed by ATP acyl phosphate probe addition and measured after 10 mins by LC-MS/MS analysis; type: subcellular
[15] = target: Serine/threonine-protein kinase Chk2 (Homo sapiens, UniProt O96017); experiment: Inhibition of CHK2 in human HeLa cells lysate at 50 uM pre incubated for 15 mins followed by ADP acyl phosphate probe addition and measured after 10 mins by LC-MS/MS analysis relative to control; type: subcellular; details: time 25.0 min
[16] = target: Serine/threonine-protein kinase tousled-like 1 (Homo sapiens, UniProt Q9UKI8); experiment: Inhibition of TLK1 in human HeLa cells lysate pre incubated for 15 mins followed by ADP acyl phosphate probe addition and measured after 10 mins by LC-MS/MS analysis; type: subcellular
[17] = target: T3, Non-receptor tyrosine-protein kinase TNK1 (Homo sapiens) (UniProt Q13470); experiment: Inhibition of TNK1 in human HeLa cells lysate at 2 uM pre incubated for 15 mins followed by ADP acyl phosphate probe addition and measured after 10 mins by LC-MS/MS analysis relative to control; type: subcellular; details: time 25.0 min
T3 sequence (whole entry): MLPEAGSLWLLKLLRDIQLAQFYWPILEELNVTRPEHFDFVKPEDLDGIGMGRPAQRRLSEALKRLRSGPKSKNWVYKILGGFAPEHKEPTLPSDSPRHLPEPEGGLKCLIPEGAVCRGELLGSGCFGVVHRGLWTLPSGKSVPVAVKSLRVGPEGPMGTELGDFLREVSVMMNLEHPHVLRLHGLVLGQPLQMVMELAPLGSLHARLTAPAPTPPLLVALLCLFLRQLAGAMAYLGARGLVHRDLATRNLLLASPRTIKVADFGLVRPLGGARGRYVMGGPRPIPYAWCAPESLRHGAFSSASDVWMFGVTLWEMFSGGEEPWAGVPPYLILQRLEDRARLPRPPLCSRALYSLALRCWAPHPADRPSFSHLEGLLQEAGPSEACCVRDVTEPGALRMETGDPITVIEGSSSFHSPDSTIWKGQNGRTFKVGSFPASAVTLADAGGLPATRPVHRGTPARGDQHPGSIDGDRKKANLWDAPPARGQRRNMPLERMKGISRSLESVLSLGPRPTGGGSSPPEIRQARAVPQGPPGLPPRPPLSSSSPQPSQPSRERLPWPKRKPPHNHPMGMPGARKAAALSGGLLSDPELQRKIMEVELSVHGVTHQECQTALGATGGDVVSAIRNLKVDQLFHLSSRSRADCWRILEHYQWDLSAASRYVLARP

[18] = target: T2, Cyclin-dependent kinase 2; experiment: Inhibition of CDK2 K2 site in human HeLa cells lysate pre incubated for 15 mins followed by ATP acyl phosphate probe addition and measured after 10 mins by LC-MS/MS analysis; type: subcellular; method in brief: as §1
[19] = Inhibition of HGK/MINK/TNIK in human HeLa cells lysate pre incubated for 15 mins followed by ADP acyl phosphate probe addition and measured after 10 mins by LC-MS/MS analysis; type: subcellular

T1 sequence (P06213 28-758 limits assumed): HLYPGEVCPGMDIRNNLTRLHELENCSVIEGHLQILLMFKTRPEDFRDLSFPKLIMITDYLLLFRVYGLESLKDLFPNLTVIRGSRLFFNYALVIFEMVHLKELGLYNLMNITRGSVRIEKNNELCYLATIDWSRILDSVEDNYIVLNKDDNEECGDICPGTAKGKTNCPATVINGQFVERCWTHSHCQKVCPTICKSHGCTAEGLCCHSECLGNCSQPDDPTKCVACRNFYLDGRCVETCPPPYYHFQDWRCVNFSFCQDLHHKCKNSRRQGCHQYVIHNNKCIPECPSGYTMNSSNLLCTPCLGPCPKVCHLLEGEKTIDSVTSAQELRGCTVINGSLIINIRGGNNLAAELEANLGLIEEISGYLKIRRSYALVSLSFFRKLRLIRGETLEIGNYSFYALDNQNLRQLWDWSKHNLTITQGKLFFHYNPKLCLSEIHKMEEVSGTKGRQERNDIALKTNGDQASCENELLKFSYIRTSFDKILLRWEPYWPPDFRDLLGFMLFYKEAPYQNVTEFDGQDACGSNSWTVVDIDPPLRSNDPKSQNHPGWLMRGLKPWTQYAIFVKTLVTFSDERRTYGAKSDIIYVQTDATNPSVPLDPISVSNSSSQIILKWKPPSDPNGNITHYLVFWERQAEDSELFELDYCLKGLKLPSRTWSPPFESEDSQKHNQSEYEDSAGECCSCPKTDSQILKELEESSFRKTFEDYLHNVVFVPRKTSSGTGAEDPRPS
T1 sequence (P06213 763-1382 limits assumed): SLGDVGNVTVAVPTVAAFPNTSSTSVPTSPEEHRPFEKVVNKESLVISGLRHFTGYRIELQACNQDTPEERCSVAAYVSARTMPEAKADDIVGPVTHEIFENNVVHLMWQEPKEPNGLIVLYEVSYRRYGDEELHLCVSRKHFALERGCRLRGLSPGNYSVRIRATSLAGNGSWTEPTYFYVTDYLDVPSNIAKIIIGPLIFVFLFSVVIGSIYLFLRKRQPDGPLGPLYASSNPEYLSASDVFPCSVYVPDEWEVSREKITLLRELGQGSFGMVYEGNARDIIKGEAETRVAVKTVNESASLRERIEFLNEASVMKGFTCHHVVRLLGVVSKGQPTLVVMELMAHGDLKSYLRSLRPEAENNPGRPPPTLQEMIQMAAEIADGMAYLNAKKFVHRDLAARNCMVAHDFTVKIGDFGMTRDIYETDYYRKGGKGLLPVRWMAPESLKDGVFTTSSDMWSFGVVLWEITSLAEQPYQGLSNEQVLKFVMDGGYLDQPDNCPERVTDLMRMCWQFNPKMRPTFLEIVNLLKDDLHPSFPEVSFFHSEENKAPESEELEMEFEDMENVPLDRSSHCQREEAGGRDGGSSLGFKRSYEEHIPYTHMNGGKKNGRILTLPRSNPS
Serine/threonine-protein kinase tousled-like 1, sequence (Q9UKI8 whole entry): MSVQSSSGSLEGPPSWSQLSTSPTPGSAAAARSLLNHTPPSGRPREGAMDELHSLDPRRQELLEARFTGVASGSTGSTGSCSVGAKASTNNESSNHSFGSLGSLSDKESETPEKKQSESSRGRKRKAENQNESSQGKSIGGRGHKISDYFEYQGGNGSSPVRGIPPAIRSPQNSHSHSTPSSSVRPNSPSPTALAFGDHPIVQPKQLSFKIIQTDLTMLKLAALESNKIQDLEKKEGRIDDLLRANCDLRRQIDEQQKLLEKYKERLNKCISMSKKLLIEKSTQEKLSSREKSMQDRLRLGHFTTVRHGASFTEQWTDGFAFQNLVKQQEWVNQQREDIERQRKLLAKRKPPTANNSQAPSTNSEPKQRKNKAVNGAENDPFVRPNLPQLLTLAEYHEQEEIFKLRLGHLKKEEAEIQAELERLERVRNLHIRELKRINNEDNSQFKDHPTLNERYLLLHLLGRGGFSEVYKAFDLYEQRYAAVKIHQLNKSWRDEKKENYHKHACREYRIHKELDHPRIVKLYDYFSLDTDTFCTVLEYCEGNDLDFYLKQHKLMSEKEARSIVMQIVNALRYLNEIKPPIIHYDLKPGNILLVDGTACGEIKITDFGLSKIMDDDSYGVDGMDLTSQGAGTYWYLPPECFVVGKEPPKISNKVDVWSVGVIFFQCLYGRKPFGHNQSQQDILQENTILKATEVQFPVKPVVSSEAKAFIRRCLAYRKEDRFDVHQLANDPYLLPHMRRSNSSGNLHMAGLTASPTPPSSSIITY
Cyclin-dependent kinase 1, sequence (P06493 whole entry): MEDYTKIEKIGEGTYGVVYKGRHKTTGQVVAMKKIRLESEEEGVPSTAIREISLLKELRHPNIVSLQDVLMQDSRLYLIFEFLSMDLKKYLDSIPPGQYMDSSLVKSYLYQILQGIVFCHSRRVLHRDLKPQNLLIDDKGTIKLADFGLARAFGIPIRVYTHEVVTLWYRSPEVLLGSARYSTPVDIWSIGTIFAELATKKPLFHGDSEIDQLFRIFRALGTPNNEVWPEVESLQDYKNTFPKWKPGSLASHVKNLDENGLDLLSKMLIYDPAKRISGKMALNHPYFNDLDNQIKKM
Mitogen-activated protein kinase 14, sequence (Q16539 whole entry): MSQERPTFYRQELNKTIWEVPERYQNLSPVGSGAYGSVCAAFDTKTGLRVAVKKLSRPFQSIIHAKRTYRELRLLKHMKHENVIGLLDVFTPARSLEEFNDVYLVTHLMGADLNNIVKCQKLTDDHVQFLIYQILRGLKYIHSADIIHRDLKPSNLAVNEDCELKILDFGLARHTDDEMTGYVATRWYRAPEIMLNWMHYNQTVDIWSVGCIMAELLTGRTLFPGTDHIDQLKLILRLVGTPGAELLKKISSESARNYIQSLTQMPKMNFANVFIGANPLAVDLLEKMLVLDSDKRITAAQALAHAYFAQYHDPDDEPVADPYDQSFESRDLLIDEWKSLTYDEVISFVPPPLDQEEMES
Serine/threonine-protein kinase MARK2, sequence (Q7KZI7 whole entry, the tested form may be a part): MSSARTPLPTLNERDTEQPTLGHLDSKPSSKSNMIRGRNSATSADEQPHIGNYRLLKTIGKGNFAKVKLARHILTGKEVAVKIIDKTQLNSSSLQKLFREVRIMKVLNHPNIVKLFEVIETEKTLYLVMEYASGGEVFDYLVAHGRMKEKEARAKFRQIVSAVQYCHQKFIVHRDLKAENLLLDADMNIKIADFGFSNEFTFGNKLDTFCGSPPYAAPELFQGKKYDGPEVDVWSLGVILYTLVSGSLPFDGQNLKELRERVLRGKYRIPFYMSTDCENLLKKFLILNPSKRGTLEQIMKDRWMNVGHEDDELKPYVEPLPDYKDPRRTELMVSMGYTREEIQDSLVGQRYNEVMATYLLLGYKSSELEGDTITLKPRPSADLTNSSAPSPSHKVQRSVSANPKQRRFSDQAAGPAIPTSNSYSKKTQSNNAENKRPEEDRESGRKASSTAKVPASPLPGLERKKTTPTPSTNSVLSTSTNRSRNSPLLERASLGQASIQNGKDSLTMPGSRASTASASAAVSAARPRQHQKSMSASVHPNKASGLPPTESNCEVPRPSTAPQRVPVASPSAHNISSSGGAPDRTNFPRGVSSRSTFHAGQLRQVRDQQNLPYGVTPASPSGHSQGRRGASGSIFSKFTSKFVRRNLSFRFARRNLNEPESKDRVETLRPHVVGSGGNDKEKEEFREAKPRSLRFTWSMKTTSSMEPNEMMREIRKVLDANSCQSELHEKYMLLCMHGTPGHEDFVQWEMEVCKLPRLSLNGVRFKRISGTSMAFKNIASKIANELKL
Ribosomal protein S6 kinase alpha-1, sequence (Q15418 whole entry, the tested form may be a part): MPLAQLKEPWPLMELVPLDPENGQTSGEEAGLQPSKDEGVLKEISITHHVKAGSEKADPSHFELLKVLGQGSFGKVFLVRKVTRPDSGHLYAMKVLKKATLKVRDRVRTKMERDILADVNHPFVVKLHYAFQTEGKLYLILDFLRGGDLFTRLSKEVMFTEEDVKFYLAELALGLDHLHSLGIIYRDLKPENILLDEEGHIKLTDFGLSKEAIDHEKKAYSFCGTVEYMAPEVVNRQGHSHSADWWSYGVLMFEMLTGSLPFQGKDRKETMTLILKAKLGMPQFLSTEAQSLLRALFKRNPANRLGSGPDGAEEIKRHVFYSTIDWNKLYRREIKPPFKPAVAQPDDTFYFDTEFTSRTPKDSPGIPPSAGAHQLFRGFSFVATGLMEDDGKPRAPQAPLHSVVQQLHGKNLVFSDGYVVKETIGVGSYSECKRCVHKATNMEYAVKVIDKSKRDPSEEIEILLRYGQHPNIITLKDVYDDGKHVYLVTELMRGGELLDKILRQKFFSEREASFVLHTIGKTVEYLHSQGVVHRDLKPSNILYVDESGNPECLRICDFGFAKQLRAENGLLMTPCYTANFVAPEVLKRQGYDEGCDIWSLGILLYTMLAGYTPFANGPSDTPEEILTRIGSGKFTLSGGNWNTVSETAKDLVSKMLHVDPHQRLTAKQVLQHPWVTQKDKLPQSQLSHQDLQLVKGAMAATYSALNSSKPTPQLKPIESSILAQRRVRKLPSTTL
Serine/threonine-protein kinase Chk2, sequence (O96017 whole entry): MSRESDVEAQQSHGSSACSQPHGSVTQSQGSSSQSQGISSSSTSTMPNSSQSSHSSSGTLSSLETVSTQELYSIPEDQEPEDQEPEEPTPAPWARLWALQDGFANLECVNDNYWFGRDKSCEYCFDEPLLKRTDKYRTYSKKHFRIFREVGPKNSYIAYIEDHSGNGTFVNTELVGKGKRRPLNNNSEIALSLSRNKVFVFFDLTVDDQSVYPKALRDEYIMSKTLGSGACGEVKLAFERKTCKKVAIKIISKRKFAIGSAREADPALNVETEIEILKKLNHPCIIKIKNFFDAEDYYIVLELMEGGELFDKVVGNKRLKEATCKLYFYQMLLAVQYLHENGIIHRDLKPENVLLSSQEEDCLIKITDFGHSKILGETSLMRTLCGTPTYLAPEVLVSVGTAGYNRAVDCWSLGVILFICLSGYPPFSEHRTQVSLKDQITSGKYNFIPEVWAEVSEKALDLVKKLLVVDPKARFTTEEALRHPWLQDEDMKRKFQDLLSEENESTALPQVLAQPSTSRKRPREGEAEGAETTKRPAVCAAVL

## CCOc1cc(N2CCC(O)CC2)ccc1Nc1ncc2c(n1)N(C)c1ccccc1C(=O)N2C
Insulin receptor [1]
  inhibition: -8%
Insulin receptor [2]
  inhibition: -6.5%
[3]
  IC50: > 50 µM
[4]
  Tmax: 30 min
[5]
  inhibition: -3.2%
[6]
  IC50: > 50 µM
[7]
  IC50: > 50 µM
[8]
  IC50: > 50 µM
[9]
  Activity: 143 mM
[10]
  IC50: > 50 µM
[11]
  inhibition: 13.6%
[12]
  IC50: > 50 µM
[13]
  inhibition at 50 µM: 10%
[14]
  IC50: 34 µM
[15]
  inhibition: -2.7%
[16]
  IC50: > 50 µM
[17]
  inhibition: 9.2%
[18]
  IC50: > 50 µM
[19]
  IC50: > 50 µM
